Source: paper PMC4839537 (Biochemical pharmacology, 2016)
Numbered stars: 1 amine (or outer) side, 2 acyl side, 3 side chain; on linkers, the order of the positions; unused ones are H or OH. Bridge positions count the residues as written; N and C are the ends. Square brackets hold non-standard residues; d marks the D form. Peptide text beside a SMILES is read from it. * marks the point of attachment. Leu(3R-OH,Nα-propionyl) = CCC(=O)N[C@H](C(=O)*)[C@H](O)C(C)C; X2 = CC(=O)NC(C(=O)OC(C(C)C)C(N[*:1])C(=O)[*:2])C(O)C(C)C; X1 = CC(C)[C@@H](O[*:3])[C@H](N[*:1])C(=O)[*:2]; NMeT = CN[CH](C(=O)O)[CH](C)O; dPhLac = O=C(O)[C@H](O)Cc1ccccc1; PhLac = O=C(O)[CH](O)Cc1ccccc1; NMeA = CN[CH](C)C(=O)O; NMeDha = C=C(NC)C(=O)O

Assays:
P2Y1R (Gq-coupled) = P2Y1R (Gq-coupled) (Homo sapiens, UniProt P47900); type: cell-based
P2Y1R (Gq-coupled), sequence (P47900 whole entry): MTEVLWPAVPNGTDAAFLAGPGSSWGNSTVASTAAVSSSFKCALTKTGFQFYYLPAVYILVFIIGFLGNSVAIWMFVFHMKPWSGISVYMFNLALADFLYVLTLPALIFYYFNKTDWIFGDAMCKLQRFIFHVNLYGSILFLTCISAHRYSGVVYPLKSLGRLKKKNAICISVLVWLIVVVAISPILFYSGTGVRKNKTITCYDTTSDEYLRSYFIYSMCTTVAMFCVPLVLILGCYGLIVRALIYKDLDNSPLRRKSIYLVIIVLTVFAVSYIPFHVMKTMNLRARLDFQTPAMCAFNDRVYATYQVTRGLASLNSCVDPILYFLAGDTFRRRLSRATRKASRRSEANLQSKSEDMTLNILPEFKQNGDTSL

platelet aggregation = settings: cited from earlier work
[1] = target: recombinant human M3 muscarinic receptor (Gαq) (Homo sapiens, UniProt P20309); type: cell-based
recombinant human M3 muscarinic receptor (Gαq), sequence (P20309 whole entry): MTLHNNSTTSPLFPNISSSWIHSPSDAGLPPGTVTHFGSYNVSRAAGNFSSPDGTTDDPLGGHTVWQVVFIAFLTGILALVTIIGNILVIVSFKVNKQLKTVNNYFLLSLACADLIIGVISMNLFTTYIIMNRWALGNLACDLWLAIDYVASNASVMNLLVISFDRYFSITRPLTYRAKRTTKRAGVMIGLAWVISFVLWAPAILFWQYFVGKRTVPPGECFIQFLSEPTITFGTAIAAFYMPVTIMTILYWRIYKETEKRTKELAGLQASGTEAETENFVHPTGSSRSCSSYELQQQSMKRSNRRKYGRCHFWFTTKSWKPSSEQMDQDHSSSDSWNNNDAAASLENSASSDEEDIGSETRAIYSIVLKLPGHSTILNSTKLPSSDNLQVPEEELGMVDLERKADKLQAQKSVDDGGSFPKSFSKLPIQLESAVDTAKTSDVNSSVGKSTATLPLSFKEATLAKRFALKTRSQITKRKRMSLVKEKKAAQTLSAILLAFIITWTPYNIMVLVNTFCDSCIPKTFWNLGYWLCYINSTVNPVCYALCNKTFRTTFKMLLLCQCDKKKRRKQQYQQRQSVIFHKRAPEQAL

ERK1/2 activation = ERK1/2 activation mediated through various GPCRs; type: cell-based
Outline: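 CHO (A1AR, M2, M3) or 1321N1 (P2Y1R) cells were seeded at 30,000 cells/100 μl and serum-starved overnight after attachment. Pretreatment was test compound or GO6983 (10 μM) for 30 min, or pertussis toxin (200 ng/ml) overnight. Agonists in Hank's buffered salt solution were applied for 5 min. Cells were lysed and p-ERK1/2 (Thr202/Tyr204) was read by AlphaScreen SureFire.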

Gα16 = settings: 1 μM; cited from earlier work
P2Y12R (Gi-coupled) = P2Y12R (Gi-coupled) (Homo sapiens, UniProt Q9H244); type: cell-based
P2Y12R (Gi-coupled), sequence (Q9H244 whole entry): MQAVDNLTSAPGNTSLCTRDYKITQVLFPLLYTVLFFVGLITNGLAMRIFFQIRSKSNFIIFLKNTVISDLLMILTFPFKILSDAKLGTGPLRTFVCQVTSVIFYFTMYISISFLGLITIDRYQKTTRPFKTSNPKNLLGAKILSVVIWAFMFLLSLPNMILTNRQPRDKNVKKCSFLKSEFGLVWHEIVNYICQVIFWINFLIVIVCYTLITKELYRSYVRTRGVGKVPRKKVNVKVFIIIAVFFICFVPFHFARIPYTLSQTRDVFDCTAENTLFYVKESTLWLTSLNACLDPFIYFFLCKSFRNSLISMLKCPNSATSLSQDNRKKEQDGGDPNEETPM

[2] = target: recombinant human A2BAR (Gαs) (Homo sapiens, UniProt P29275); type: cell-based
recombinant human A2BAR (Gαs), sequence (P29275 whole entry): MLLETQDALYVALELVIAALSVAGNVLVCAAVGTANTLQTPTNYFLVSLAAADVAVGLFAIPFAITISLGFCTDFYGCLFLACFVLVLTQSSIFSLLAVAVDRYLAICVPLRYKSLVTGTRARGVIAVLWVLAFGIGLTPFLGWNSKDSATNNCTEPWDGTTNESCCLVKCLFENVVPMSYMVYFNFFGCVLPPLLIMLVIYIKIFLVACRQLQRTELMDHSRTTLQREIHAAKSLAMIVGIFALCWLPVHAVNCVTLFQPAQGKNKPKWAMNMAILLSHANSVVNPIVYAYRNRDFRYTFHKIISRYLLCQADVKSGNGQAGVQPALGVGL

[3] = cited from earlier work
M2 muscarinic receptor = M2 muscarinic receptor (Homo sapiens, UniProt P08172); type: cell-based
M2 muscarinic receptor, sequence (P08172 whole entry): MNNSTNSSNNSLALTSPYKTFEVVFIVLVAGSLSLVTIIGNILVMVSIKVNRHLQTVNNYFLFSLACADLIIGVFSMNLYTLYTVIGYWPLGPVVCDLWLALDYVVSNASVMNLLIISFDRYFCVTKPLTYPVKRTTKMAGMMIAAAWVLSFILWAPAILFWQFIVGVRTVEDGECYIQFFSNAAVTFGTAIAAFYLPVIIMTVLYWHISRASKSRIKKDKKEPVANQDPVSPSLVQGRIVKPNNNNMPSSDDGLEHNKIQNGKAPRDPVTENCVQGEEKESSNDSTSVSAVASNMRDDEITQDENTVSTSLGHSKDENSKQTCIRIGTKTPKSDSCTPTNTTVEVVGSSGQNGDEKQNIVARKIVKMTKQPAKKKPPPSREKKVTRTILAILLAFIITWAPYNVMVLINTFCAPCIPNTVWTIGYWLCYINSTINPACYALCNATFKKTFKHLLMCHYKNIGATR

Gαq-coupled P2Y1R = Gαq-coupled P2Y1R (Homo sapiens, UniProt P47900); assay: Akt1/2/3 phosphorylation in 1321N1 cells expressing the P2Y1R; type: cell-based; settings: UBO-QIC 100 nM
Gαq-coupled P2Y1R, sequence (P47900 whole entry): as the sequence (P47900 whole entry) above
Outline: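 1321N1 astrocytoma cells expressing human P2Y1R were seeded at 30,000 cells/100 μl in complete medium. After attachment they were serum-starved overnight, pretreated with test compound (100 nM) for 30 min, then given agonist in Hank's buffered salt solution for 20 min. Lysed cells were assayed for p-Akt1/2/3 (Ser473) by AlphaScreen SureFire. Mean ± SEM of 3 independent experiments in duplicate.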

[4] = system: Gαq-coupled T1R1/T1R3 heterodimeric taste receptor; settings: MIN6 cells; cited from earlier work
Gαi subunits = settings: cited from earlier work
recombinant human A2AAR = recombinant human A2AAR (Homo sapiens, UniProt P29274); assay: CGS21680-induced cAMP accumulation in CHO cells expressing the A2AAR; type: cell-based; settings: data not shown
recombinant human A2AAR, sequence (P29274 whole entry): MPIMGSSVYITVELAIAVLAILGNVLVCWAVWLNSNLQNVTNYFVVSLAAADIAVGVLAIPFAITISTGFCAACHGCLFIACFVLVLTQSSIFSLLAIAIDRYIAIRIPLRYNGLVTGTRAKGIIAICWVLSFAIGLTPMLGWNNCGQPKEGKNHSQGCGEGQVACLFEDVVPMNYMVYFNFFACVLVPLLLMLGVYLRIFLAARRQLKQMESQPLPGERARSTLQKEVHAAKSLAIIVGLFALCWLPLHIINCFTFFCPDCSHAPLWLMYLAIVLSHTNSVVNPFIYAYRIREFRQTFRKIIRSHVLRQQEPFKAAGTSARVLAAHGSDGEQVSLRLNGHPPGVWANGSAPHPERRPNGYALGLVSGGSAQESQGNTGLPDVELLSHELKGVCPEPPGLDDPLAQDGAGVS
Outline: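 CHO cells stably expressing human A2AAR were grown in DMEM with 10% FBS, penicillin/streptomycin and glutamine, then plated in 96-well plates overnight. Cells were pretreated with test compound (300 nM) for 30 min or with pertussis toxin (200 ng/ml) overnight. Agonist was then added with rolipram (10 μM). Supernatant was removed, cells were lysed in 0.3% Tween-20, and cAMP was measured by AlphaScreen.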

P2Y1R = P2Y1R (Homo sapiens, UniProt P47900); type: cell-based
P2Y1R, sequence (P47900 whole entry): as the sequence (P47900 whole entry) above

endogenous human P2Y1R = endogenous human P2Y1R (Homo sapiens, UniProt P47900); type: cell-based
endogenous human P2Y1R, sequence (P47900 whole entry): as above

Gi-coupled A1AR = Gi-coupled A1AR (Homo sapiens, UniProt P30542); type: cell-based
Gi-coupled A1AR, sequence (P30542 whole entry): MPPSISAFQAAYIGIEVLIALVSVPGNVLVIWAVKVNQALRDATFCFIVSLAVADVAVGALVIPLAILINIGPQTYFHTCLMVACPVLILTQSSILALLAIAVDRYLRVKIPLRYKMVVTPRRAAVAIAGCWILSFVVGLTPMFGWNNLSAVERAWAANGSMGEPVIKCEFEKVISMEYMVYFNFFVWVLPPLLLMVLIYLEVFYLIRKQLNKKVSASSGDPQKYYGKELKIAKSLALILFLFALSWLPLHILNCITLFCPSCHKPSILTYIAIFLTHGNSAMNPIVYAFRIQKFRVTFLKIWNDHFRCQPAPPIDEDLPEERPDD

human A1AR (Gi-coupled) = human A1AR (Gi-coupled) (Homo sapiens, UniProt P30542); type: cell-based
human A1AR (Gi-coupled), sequence (P30542 whole entry): as above

Gi-coupled P2Y12R = Gi-coupled P2Y12R (Homo sapiens, UniProt Q9H244); type: cell-based
Gi-coupled P2Y12R, sequence (Q9H244 whole entry): as the sequence (Q9H244 whole entry) above

A1AR = A1AR (Homo sapiens, UniProt P30542); type: cell-based
A1AR, sequence (P30542 whole entry): as the sequence (P30542 whole entry) above

endogenous A1AR = endogenous A1AR (Mesocricetus auratus, UniProt A0A1U8BVR4); type: cell-based, Syrian hamster
endogenous A1AR, sequence (A0A1U8BVR4 1-326): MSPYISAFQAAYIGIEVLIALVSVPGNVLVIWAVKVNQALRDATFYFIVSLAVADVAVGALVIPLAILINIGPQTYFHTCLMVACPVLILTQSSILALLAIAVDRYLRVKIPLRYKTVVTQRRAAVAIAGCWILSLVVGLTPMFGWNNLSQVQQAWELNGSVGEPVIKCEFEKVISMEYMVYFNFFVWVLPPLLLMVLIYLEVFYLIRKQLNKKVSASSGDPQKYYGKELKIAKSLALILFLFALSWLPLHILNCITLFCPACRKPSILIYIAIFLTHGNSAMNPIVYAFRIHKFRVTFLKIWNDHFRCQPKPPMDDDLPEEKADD

[5] = target: M2 muscarinic receptor (Gi-coupled) (Homo sapiens, UniProt P08172); type: cell-based
M2 muscarinic receptor (Gi-coupled), sequence (P08172 whole entry): as the sequence (P08172 whole entry) above

M3 muscarinic receptor = M3 muscarinic receptor (Homo sapiens, UniProt P20309); type: cell-based
M3 muscarinic receptor, sequence (P20309 whole entry): as the sequence (P20309 whole entry) above

Gβγ = settings: 10 μM, 5 min pretreatment; compared with PTX 50 ng/ml for 6 h; cited from earlier work
Gαq [6] = settings: cited from earlier work
Gαq [7] = settings: 10 μM, 5 min pretreatment; cited from earlier work
Gα15 = settings: cited from earlier work

**Q.** Which “Effect on agonist effects (calcium)” value (P2Y1R (Gq-coupled)) does the source give for C=C1C(=O)N[C@@H](C)C(=O)N(C)[C@@H](C)C(=O)N[C@@H]([C@H](OC(=O)[C@@H](NC(=O)CC)[C@H](O)C(C)C)C(C)C)C(=O)N(C)[C@@H]([C@@H](C)OC)C(=O)O[C@H](C(C)C)[C@H](NC(C)=O)C(=O)O[C@H](Cc2ccccc2)C(=O)N1C [UBO-QIC, L-threonine, (3R)-N-acetyl-3-hydroxy-L-leucyl-(αR)-α-hydroxybenzenepropanoyl-2,3-didehydro-N-methylalanyl-L-alanyl-N-methyl-L-alanyl-(3R)-3-[[(2S,3R)-3-hydroxy-4-methyl-1-oxo-2-[(1-oxopropyl)amino]pentyl]oxy]-L-leucyl-N,O-dimethyl-, (7→1)-lactone] (Ac-[X1][dPhLac][NMeDha]A[NMeA][X1](Leu(3R-OH,Nα-propionyl))[NMeT](Me); ester 1-C) here?
**A.** completely blocked

**Q.** What about the “Effect on calcium responses” value (P2Y1R (Gq-coupled)) of the same compound?
**A.** completely blocked

**Q.** And the “Effect on platelet aggregation” value (platelet aggregation)?
**A.** inhibit platelet aggregation

**Q.** What about the “Effect of inhibitor on carbachol-induced Ca2+ transients” value [1] of the same compound?
**A.** completely blocked

**Q.** And the “Effect on ERK1/2 activation” value (ERK1/2 activation; UBO-QIC 10 nM, initial experiment)?
**A.** little if any effect

**Q.** And the “Effect on agonist concentration-response curves, ERK1/2” value (ERK1/2 activation; in all cases (P2Y1, A1AR, M2, M3))?
**A.** somewhat non-parallel right shift

**Q.** What about the “Effect on Gα16” value (Gα16) of the same compound?
**A.** could inhibit Gα16

**Q.** And the “Effect on agonist effects (calcium)” value (P2Y12R (Gi-coupled))?
**A.** completely blocked

**Q.** What about the “Effect on calcium responses” value (P2Y12R (Gi-coupled)) of the same compound?
**A.** completely blocked

**Q.** And the “Effect of inhibitor on NECA-induced cAMP accumulation” value [2]?
**A.** did not show any effect

**Q.** What about the “Effect on blood pressure” value [3] of the same compound?
**A.** decrease blood pressure

**Q.** And the “Block of the maximal agonist effect in ERK1/2 phosphorylation” value (“Block of the maximal agonist effect” below) (M2 muscarinic receptor)?
**A.** ≤ 30%

**Q.** And the “Effect on 2MeSADP-induced Akt1/2/3 phosphorylation” value (Gαq-coupled P2Y1R)?
**A.** completely inhibited

**Q.** And the “Effect on ERK1/2 stimulation” value [4]?
**A.** only partially reduced

**Q.** And the “Effect on phosphorylation of protein kinase B (Akt)” value (Gαi subunits)?
**A.** no effect

**Q.** And the “Effect on CGS21680-induced cAMP accumulation” value (recombinant human A2AAR)?
**A.** did not affect

**Q.** What about the “Block of the maximal agonist effect” value (P2Y1R) of the same compound?
**A.** ≤ 30%

**Q.** And the “Effect on MRS2365-mediated calcium transients” value (endogenous human P2Y1R)?
**A.** antagonizes

**Q.** And the “Effect on Akt1/2/3 activity” value (Gi-coupled A1AR)?
**A.** no effect

**Q.** What about the “Effect on agonist effects (calcium)” value (human A1AR (Gi-coupled)) of the same compound?
**A.** completely blocked

**Q.** What about the “Effect on calcium responses” value (human A1AR (Gi-coupled)) of the same compound?
**A.** completely blocked

**Q.** What about the “Effect on Akt1/2/3 activity” value (Gi-coupled P2Y12R) of the same compound?
**A.** no effect

**Q.** What about the “Effect on the maximum effect of 2MeSADP-stimulated Akt activity” value (Gi-coupled P2Y12R) of the same compound?
**A.** modest but significant inhibition

**Q.** What about the “Block of the maximal agonist effect” value (A1AR) of the same compound?
**A.** ≤ 30%

**Q.** What about the “Effect on CPA-induced intracellular calcium mobilization” value (endogenous A1AR) of the same compound?
**A.** completely blocked

**Q.** What about the “Effect on agonist effects (calcium)” value [5] of the same compound?
**A.** completely blocked

**Q.** What about the “Effect on calcium responses” value [5] of the same compound?
**A.** completely blocked

**Q.** Which “Effect on ERK1/2 phosphorylation” value (M3 muscarinic receptor) does the source give for COc1ccc2c(c1)c(C1=C(c3c[nH]c4ccccc34)C(=O)NC1=O)cn2CCCN(C)C [GO6983, 3-[1-[3-(dimethylamino)propyl]-5-methoxy-1H-indol-3-yl]-4-(1H-indol-3-yl)-1H-pyrrole-2,5-dione] here?
**A.** completely blocked

**Q.** What about the “Effect on ERK1/2 phosphorylation” value (P2Y1R) of the same compound?
**A.** completely blocked

**Q.** With C=C1C(=O)NC(C)C(=O)N(C)C(C)C(=O)NC(C(OC(=O)C(NC(C)=O)C(O)C(C)C)C(C)C)C(=O)N(C)C(C(C)OC)C(=O)OC(C)C(NC(C)=O)C(=O)OC(Cc2ccccc2)C(=O)N1C (stereo not drawn) [YM-254890] (Ac-T[PhLac][NMeDha]A[NMeA][X2][NMeT](Me); ester 1-C; configuration not given here) as the compound, how does the “Inhibition of fMLP-induced Ca2+ mobilization” value (Gβγ) read?
**A.** to a lesser extent than pertussis toxin

**Q.** What about the “Effect on release of GDP from Gαq” value (Gαq [6]) of the same compound?
**A.** inhibits the release of GDP from Gαq

**Q.** And the “Inhibition of UTP-mediated Ca2+ release” value (Gαq [7])?
**A.** much larger inhibition

**Q.** What about the “Effect on Gα15-mediated Ca2+ release” value (Gα15) of the same compound?
**A.** only a small effect
